Data as given in ChEMBL document CHEMBL1125460, “Antimalarial activity of new dihydroartemisinin derivatives. 5. Sugar analogues” (J Med Chem, 1992).
Values after ≈ are worked out from the molar mass of the structure shown.

Tests used:
Plasmodium berghei [1] = test: Antimalarial activity for Plasmodium berghei infected mice (Mus musculus) (n=5) at 20 mg/kg/day; assay type: functional
Plasmodium berghei [2] = test: Antimalarial activity for Plasmodium berghei infected mice (Mus musculus) (n=5) at 320 mg/kg/day; assay type: functional
Plasmodium berghei [3] = test: Antimalarial activity for Plasmodium berghei infected mice (Mus musculus) (n=5) at 80 mg/kg/day; assay type: functional
Plasmodium falciparum [4] = test: In vitro antimalarial activity against Plasmodium falciparum Indochina W2; assay type: functional, organism-based
Procedure, shortened: (§1)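 Compound dissolved in DMSO and 70% ethanol, then diluted in RPMI 1640 with 10% human plasma and tested over (1.56-100) × 10^-9 M. Parasites at 0.5% parasitemia, 1% hematocrit, incubated 24 h with compound before [3H]hypoxanthine was added, then a further 18 h. Read-out is [3H]hypoxanthine uptake. IC50 obtained by nonlinear regression of concentration-response data.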

Plasmodium falciparum [5] = test: In vitro antimalarial activity against Plasmodium falciparum D6 Sierra Leone; assay type: functional, organism-based; procedure, shortened: as §1

Structure (SMILES) | No. of mice cured (Plasmodium berghei [1]) | No. of mice cured (Plasmodium berghei [2]) | No. of mice cured (Plasmodium berghei [3]) | IC50 (Plasmodium falciparum [4]) | IC50 (Plasmodium falciparum [5])
CC(=O)O[C@@H]1[C@@H](OC(C)=O)[C@@H](C)O[C@H](COC(=O)CO[C@H]2O[C@@H]3O[C@@]4(C)CC[C@H]5[C@H](C)CC[C@@H]([C@H]2C)[C@@]35OO4)[C@H]1OC(C)=O | 0 | 5 | 0 | 0.00019 µg/mL (≈ 0.000302 µM) | 0.00248 µg/mL (≈ 0.00394 µM)
C[C@H]1[C@@H](O[C@@H]2O[C@H](CO)[C@@H](O)[C@H](O)[C@H]2O)O[C@@H]2O[C@@]3(C)CC[C@H]4[C@H](C)CC[C@@H]1[C@@]24OO3 |  |  |  | 0.0341 µg/mL (≈ 0.0763 µM) | 0.121 µg/mL (≈ 0.272 µM)
C[C@H]1[C@@H](O[Si](C)(C)C)O[C@@H]2O[C@@]3(C)CC[C@H]4[C@H](C)CC[C@@H]1[C@@]24OO3 | 1 | 4 | 5 | 0.00042 µg/mL (≈ 0.00118 µM) | 0.00111 µg/mL (≈ 0.00311 µM)
C[C@H]1[C@@H](O[C@@H]2O[C@H](CO)[C@H](O)[C@H](O)[C@H]2O)O[C@@H]2O[C@@]3(C)CC[C@H]4[C@H](C)CC[C@@H]1[C@@]24OO3 |  |  |  | 0.0356 µg/mL (≈ 0.0797 µM) | 0.0131 µg/mL (≈ 0.0294 µM)
C[C@H]1[C@@H](O[C@@H]2O[C@H](CO)[C@@H](O[C@@H]3O[C@H](CO)[C@@H](O)[C@H](O)[C@H]3O)[C@H](O)[C@H]2O)O[C@@H]2O[C@@]3(C)CC[C@H]4[C@H](C)CC[C@@H]1[C@@]24OO3 |  |  |  | 0.171 µg/mL (≈ 0.281 µM) | 0.71 µg/mL (≈ 1.17 µM)
C[C@@H]1CC[C@H]2[C@@H](C)C(=O)O[C@@H]3O[C@@]4(C)CC[C@@H]1[C@]32OO4 [ARTEMISININ] |  |  |  | 0.00068 µg/mL (≈ 0.00241 µM) | 
